From ChEMBL document CHEMBL3593206, “SAR Studies of Exosite-Binding Substrate-Selective Inhibitors of A Disintegrin And Metalloprotease 17 (ADAM17) and Application as Selective in Vitro Probes” (J Med Chem, 2015)

Key:
[1] = molecular target: T1, Disintegrin and metalloproteinase domain-containing protein 17 (Homo sapiens, UniProt P78536); experiment: Inhibition of ADAM17 (unknown origin) preincubated for 30 mins followed by substrate addition measured every 30 mins for 2 hrs by fluorescence assay
T1 sequence (P78536 whole entry, the tested form may be a part): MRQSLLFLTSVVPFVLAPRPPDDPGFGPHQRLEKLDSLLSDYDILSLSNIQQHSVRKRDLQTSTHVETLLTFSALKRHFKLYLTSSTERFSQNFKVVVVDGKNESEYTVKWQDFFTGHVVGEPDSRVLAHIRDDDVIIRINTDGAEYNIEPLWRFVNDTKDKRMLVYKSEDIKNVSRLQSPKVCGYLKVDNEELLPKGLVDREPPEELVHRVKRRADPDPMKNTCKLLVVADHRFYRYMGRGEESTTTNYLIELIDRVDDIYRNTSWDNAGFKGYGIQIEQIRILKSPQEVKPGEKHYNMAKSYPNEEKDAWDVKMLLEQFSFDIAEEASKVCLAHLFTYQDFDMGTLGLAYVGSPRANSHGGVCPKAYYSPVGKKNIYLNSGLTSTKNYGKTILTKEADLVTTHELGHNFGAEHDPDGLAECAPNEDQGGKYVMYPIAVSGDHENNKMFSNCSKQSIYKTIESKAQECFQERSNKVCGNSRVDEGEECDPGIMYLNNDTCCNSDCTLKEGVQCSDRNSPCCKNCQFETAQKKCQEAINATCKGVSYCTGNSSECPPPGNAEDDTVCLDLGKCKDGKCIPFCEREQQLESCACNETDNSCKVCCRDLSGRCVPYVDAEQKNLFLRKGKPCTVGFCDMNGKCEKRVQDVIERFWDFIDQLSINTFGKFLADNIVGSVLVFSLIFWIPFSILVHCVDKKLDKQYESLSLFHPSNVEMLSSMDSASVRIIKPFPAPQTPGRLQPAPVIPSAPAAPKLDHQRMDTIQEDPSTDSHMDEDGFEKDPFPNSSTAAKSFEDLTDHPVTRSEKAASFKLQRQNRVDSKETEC
Summary of the method: (§1)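 Enzyme at 30 nM (3× solution) in 10 mM Hepes, 0.001% Brij-35, pH 7.5. Inhibitor series of 10 points, 1:3, from 300 μM, preincubated 30 min at RT. Glycosylated substrate added from a 30 μM 3× solution. Fluorescence (ex 360/em 460 nm) read every 30 min for 2 h. Inhibition taken from hydrolysis rates against substrate-only and substrate-plus-enzyme wells.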

[2] = molecular target: T2, Disintegrin and metalloproteinase domain-containing protein 10 (Homo sapiens, UniProt O14672); experiment: Inhibition of ADAM10 (unknown origin) preincubated for 30 mins followed by substrate addition measured every 30 mins for 2 hrs by fluorescence assay; summary of the method: as §1
T2 sequence (O14672 whole entry): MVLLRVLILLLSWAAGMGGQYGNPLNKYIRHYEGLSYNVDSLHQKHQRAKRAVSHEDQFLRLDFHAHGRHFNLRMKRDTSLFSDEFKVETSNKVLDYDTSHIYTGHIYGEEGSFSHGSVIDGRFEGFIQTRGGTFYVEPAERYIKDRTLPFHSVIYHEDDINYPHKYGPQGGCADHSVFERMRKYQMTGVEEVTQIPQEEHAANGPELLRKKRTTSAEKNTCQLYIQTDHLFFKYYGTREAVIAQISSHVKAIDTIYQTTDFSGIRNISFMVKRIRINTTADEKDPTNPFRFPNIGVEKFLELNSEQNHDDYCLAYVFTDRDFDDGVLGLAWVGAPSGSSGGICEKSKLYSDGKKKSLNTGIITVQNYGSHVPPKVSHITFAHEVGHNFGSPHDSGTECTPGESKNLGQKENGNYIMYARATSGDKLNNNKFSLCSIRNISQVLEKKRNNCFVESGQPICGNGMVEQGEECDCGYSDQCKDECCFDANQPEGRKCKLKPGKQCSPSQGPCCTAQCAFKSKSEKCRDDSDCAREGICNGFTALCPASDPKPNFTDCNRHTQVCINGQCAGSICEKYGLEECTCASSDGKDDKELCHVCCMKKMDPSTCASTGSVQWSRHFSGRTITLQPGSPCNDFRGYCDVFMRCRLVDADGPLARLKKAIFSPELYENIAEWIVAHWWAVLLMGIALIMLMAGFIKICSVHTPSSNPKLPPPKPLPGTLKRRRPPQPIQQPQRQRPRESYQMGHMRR

[3] = molecular target: T1, Disintegrin and metalloproteinase domain-containing protein 17; experiment: Inhibition of ADAM17 in human THP1 cells assessed as inhibition of LPS-stimulated TNFalpha cleavage at 25 uM after 1 hr by AlphaScreen assay relative to control; assay type: cell-based; details: THP-1
Summary of the method: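 THP-1 cells grown in RPMI 1640 with 10% FBS and 0.05 mM 2-mercaptoethanol; 3000 cells per well. Compound given in 3% DMSO for 1 h, then LPS added (1 μg/mL final) and cells incubated overnight at 37 °C. TNFα detected by AlphaScreen using anti-TNFα acceptor beads and streptavidin donor beads, each step 1 h in the dark at RT.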

[4] = molecular target: Matrix metalloproteinase-14 (Homo sapiens, UniProt P50281); experiment: Inhibition of MMP14 (unknown origin) using Mca-KLPGL-Dnp-AR as substrate at 100 uM preincubated for 30 mins followed by substrate addition measured after 1 hr by fluorescence assay relative to control
Neutrophil collagenase = Neutrophil collagenase (Homo sapiens, UniProt P22894); experiment: Inhibition of MMP8 (unknown origin) using Mca-KLPGL-Dnp-AR as substrate at 100 uM preincubated for 30 mins followed by substrate addition measured after 1 hr by fluorescence assay relative to control
Chain of Neutrophil collagenase (P22894 101-467 limits assumed): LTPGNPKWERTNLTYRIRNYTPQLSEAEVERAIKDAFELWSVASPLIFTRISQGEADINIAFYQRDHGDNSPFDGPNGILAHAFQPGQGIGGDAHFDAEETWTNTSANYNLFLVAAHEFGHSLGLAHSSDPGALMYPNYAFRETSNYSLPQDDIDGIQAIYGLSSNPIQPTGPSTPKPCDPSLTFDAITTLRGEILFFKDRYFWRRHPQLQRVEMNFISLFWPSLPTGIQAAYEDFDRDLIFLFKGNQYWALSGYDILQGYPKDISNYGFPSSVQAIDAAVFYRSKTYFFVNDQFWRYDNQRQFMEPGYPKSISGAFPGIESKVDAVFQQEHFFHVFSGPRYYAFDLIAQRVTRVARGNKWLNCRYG
Summary of the method: (§2)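 Inhibitor as 10-point 1:3 dilutions from 300 μM, 30 min at RT. Substrate added from a 30 μM 3× solution. Single fluorescence read (ex 324/em 393 nm) after 1 h at RT.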

[5] = molecular target: 72 kDa type IV collagenase (Homo sapiens, UniProt P08253); experiment: Inhibition of MMP2 (unknown origin) using Mca-KLPGL-Dnp-AR as substrate at 100 uM preincubated for 30 mins followed by substrate addition measured after 1 hr by fluorescence assay relative to control; summary of the method: as §2
Chain of 72 kDa type IV collagenase (P08253 110-660 limits assumed): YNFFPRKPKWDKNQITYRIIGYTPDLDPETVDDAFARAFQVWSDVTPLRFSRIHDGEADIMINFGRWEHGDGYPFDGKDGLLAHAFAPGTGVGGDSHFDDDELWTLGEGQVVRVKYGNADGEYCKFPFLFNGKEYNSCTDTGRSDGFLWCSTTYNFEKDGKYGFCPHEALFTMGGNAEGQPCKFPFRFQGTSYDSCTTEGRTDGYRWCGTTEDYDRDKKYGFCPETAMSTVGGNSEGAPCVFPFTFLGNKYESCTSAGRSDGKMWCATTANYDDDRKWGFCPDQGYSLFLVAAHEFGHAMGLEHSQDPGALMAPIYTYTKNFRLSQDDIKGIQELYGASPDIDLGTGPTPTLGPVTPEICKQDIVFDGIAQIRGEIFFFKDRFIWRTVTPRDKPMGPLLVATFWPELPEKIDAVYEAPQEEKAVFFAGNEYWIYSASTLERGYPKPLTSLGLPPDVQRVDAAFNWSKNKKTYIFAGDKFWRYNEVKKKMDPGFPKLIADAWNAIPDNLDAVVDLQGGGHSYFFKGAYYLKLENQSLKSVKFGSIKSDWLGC

[6] = molecular target: Matrix metalloproteinase-9 (Homo sapiens, UniProt P14780); experiment: Inhibition of MMP9 (unknown origin) using Mca-KLPGL-Dnp-AR as substrate at 100 uM preincubated for 30 mins followed by substrate addition measured after 1 hr by fluorescence assay relative to control; summary of the method: as §2
Chain of Matrix metalloproteinase-9 (P14780 whole entry, the tested form may be a part): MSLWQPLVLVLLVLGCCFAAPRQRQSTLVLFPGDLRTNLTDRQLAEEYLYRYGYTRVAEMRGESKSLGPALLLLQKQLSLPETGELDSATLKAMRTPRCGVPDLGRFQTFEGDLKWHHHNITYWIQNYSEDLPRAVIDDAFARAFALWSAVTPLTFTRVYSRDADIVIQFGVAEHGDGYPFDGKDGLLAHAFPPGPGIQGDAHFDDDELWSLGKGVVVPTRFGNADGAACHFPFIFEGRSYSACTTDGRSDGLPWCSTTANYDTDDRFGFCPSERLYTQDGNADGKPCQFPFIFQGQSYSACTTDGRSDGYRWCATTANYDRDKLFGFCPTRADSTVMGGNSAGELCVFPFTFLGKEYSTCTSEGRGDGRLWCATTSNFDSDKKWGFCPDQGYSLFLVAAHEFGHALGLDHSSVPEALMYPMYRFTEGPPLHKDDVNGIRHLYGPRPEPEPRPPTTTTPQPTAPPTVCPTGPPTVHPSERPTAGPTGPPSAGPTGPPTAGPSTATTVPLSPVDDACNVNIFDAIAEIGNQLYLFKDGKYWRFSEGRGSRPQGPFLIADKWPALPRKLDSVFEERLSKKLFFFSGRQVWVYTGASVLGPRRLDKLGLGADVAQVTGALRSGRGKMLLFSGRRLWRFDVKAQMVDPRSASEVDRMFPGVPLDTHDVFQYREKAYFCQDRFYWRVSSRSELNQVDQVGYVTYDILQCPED

[7] = molecular target: T3, Disintegrin and metalloproteinase domain-containing protein 10 (Homo sapiens) (UniProt O14672); experiment: Inhibition of ADAM10 in human A549 cells assessed as inhibition of betacellulin shedding at 40 uM after 1 hr by ELISA; assay type: cell-based
T3 sequence (whole entry): T2 sequence (O14672 whole entry)
Summary of the method: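 A549 cells were tested for betacellulin shedding at 40 μM, with Marimastat at 10 μM as control.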

[8] = molecular target: T1, Disintegrin and metalloproteinase domain-containing protein 17; experiment: Inhibition of ADAM17 in human A549 cells assessed as inhibition of PMA-stimulated heregulin shedding at 40 uM incubated for 1 hr followed by PMA stimulation measured after 1 hr; assay type: cell-based
Summary of the method: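 Heregulin shedding in A549 cells, with all compounds tested at 40 μM.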

[9] = molecular target: T3, Disintegrin and metalloproteinase domain-containing protein 10 (Homo sapiens); experiment: Inhibition of ADAM10 (unknown origin) at 100 uM preincubated for 30 mins followed by substrate addition measured every 30 mins for 2 hrs by fluorescence assay relative to control; summary of the method: as §1
[10] = molecular target: T1, Disintegrin and metalloproteinase domain-containing protein 17; experiment: Inhibition of ADAM17 (unknown origin) at 100 uM preincubated for 30 mins followed by substrate addition measured every 30 mins for 2 hrs by fluorescence assay relative to control; summary of the method: as §1
[11] = molecular target: T1, Disintegrin and metalloproteinase domain-containing protein 17; experiment: Inhibition of ADAM17 in human A549 cells assessed as effect on PMA-stimulated TGFalpha shedding up to 100 uM preincubated for 1 hr followed by PMA stimulation measured after 1 hr by ELISA; assay type: cell-based
Summary of the method: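 TGFα shedding from PMA-treated A549 cells tested up to 100 μM. Marimastat at 10 μM served as control, with a non-PMA-treated control included; soluble TGFα measured in the supernatant.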

Row | IC50 [1] [µM] | IC50 [2] [µM] | SMILES | other results
1 | 15 | > 100 | O=C1NC[C@@H](Cc2ccc3ccccc3c2)N(C[C@@H]2CCCN2C[C@H](Cc2ccc(O)cc2)N2C[C@@H](Cc3ccc(O)cc3)N(CCC34CC5CC(CC(C5)C3)C4)C(=O)C2=O)C1=O | –
2 | 10 | > 100 | CCC[C@H]1CNC(=O)C(=O)N1C[C@@H]1CCCN1C[C@H](Cc1ccc(O)cc1)N1C[C@H](Cc2ccc(O)cc2)N(CC2CCC(C(C)(C)C)CC2)C(=O)C1=O (some centres undefined) | –
3 | 5.9 | > 100 | CCC[C@H]1CNC(=O)C(=O)N1C[C@@H]1CCCN1C[C@H](Cc1ccc(O)cc1)N1C[C@H](Cc2ccc(O)cc2)N(CCC23CC4CC(CC(C4)C2)C3)C(=O)C1=O | –
4 | 6.5 | > 100 | CCCC[C@H]1CN([C@@H](Cc2ccc(O)cc2)CN2CCC[C@H]2CN2C(=O)C(=O)NC[C@@H]2CCC)C(=O)C(=O)N1CCC12CC3CC(CC(C3)C1)C2 | –
5 | 10 | > 100 | CCC[C@H]1CNC(=O)C(=O)N1C[C@@H]1CCCN1C[C@H](Cc1ccc(O)cc1)N1C[C@H](Cc2ccc(O)cc2)N(CC23CC4CC(CC(C4)C2)C3)C(=O)C1=O | –
6 | – | – | O=C1NCC(Cc2ccccc2)N(C[C@@H]2CCCN2C[C@@H](CC2CCCCC2)N2C[C@H](Cc3ccccc3)N(CCc3ccccc3)C(=O)C2=O)C1=O (single isomer, unassigned) | inhibition [3]: 0%; inhibition [4]: 0%; inhibition (Neutrophil collagenase): 0%; inhibition [5]: 0%; inhibition [6]: 0%; inhibition [7]: 0%; inhibition [8]: 34%; inhibition [9]: 0%; inhibition [10]: 100%; inhibition [11]: 0%
7 | 35 | > 100 | CCC[C@H]1CNC(=O)C(=O)N1C[C@@H]1CCCN1C[C@H](Cc1ccc(O)cc1)N1C[C@H](Cc2ccc(O)cc2)N(CC2CCCC2)C(=O)C1=O | –
8 | 5.7 | > 100 | O=C1NC[C@@H](Cc2ccc3ccccc3c2)N(C[C@@H]2CCCN2C[C@H](Cc2ccc(O)cc2)N2C[C@@H](Cc3ccc4ccccc4c3)N(CCC34CC5CC(CC(C5)C3)C4)C(=O)C2=O)C1=O | –
